In brackets after ≈: the same amount, converted by molar mass. One block for each compound: values may come before it.
Columns and labels:
[1] = target: T1, Plasma kallikrein (Homo sapiens, UniProt P03952); assay: Inhibition of human plasma kallikrein using H-D-Pro-Phe-Arg-AFC as flurogenic substrate preincubated for 5 mins followed by substrate addition by fluorometer analysis; format: cell-free
[2] = target: T1, Plasma kallikrein; assay: Inhibition of human plasma kallikrein using H-D-Pro-Phe-Arg-AFC as flurogenic substrate at 100 nM preincubated for 5 mins followed by substrate addition by fluorometer analysis relative to control; format: cell-free
In short: (§1)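 Crude library compounds (unpurified, dissolved in DMSO) were screened twice, once at each of the single concentrations. Human plasma kallikrein was preincubated with compound for 5 min, then H-D-Pro-Phe-Arg-AFC was added. Activity was followed as the kinetic rate of fluorogenic substrate cleavage, and percent inhibition was calculated relative to control.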

[3] = target: T1, Plasma kallikrein; assay: Inhibition of human plasma kallikrein using H-D-Pro-Phe-Arg-AFC as flurogenic substrate at 1000 nM preincubated for 5 mins followed by substrate addition by fluorometer analysis relative to control; format: cell-free; in short: as §1
[4] = Kinetic solubility of the compound in 0.1N HCl
[5] = Kinetic solubility of the compound in aqueous assay buffer at pH 7.7
[6] = Metabolic stability in human liver microsomes assessed as intrinsic clearance per mg of protein measured upto 60 mins in presence of NADPH regenerating system by LC-MS/MS analysis; format: ADME, Microsome; settings: for microsomal intrinsic clearance: microsomes, 1 h
[7] = Apparent permeability of the compound across apical side to basolateral side in human Caco-2 cells incubated for 1 hr by LC-MS/MS analysis; settings: for Papp: caco-2, 1 h
[8] = Clearance in Sprague-Dawley rat blood at 1 mg/kg, iv measured upto 24 hrs by LC-MS analysis; format: ADME, organism-based; settings: whole blood
In short: (§2)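 Male Sprague-Dawley rats, two per route, single dose. IV: 1 mg/kg given as 1 mL/kg of a nominal 1 mg/mL formulation in vehicle. PO: 10 mg/kg given as 5 mL/kg of a 2 mg/mL formulation. PK parameters from noncompartmental analysis. Clearance expressed relative to rat liver blood flow of 80 mL/min/kg.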

[9] = Thermodynamic solubility of the compound in FaSSGF at 1 mg/ml at pH 1.6 measured after 4 hrs; format: physicochemical; settings: FaSSGF, pH 1.6, read-out: Therm_solubility
In short: (§3)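 Compound (nominal 1 or 100 mg/mL as free base) added to biorelevant medium preheated to 37 °C: FaSSGF at pH 1.6 or FaSSIF at pH 6.5. Vortexed, then shaken 4 h at 37 °C (~500 rpm). Centrifuged at 15000g for 10 min at 37 °C. Supernatant diluted and quantified against calibration standards. Crystalline material used where stated.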

[10] = Half life in Sprague-Dawley rat at 10 mg/kg, po and 1 mg/kg, iv measured upto 24 hrs by LC-MS analysis; format: ADME, organism-based; settings: in vivo; in short: as §2
[11] = Oral bioavailability in Sprague-Dawley rat at 10 mg/kg measured upto 24 hrs by LC-MS analysis; format: ADME, organism-based; settings: in vivo; in short: as §2
[12] = Thermodynamic solubility of the compound in FaSSIF at 1 mg/ml at pH 6.5 measured after 4 hrs; format: physicochemical; settings: simulated gi fluid, pH 6.5, 4 h; in short: as §3
[13] = Clearance in Sprague-Dawley rat assessed as liver blood flow at 1 mg/kg, iv measured upto 24 hrs by LC-MS analysis; format: ADME, organism-based; settings: in vivo; in short: as §2

T1 sequence (P03952 20-390 limits assumed): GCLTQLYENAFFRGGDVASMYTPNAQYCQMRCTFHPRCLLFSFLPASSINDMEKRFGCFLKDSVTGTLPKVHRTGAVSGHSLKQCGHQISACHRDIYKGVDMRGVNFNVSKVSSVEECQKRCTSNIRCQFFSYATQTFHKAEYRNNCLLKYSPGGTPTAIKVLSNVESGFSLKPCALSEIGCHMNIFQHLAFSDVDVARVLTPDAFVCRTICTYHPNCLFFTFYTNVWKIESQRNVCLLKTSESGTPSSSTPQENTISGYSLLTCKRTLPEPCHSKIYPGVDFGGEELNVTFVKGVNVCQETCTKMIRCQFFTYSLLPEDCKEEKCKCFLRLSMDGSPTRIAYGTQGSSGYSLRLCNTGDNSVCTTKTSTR
T1 sequence (P03952 391-638 limits assumed): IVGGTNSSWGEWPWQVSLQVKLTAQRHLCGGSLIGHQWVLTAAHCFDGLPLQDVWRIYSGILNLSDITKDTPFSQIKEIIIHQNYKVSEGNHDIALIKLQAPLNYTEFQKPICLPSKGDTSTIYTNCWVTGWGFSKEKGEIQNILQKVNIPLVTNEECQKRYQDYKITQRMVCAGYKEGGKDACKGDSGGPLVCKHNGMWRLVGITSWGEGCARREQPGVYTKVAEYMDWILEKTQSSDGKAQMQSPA

Structure (SMILES): Cc1cc(C(=O)NCc2ccc(CN)cc2)c(C)n1Cc1coc(-c2ccccc2)n1
IC50 [1]: 480 nM

Structure (SMILES): COCc1nn(Cc2ccc(Cn3ccccc3=O)cc2)cc1C(=O)NCc1ncc(Cl)cc1C#N
IC50 [1]: 250 nM

Structure (SMILES): O=C(NCc1c(F)cccc1C(F)(F)F)c1cnn(Cc2ccc(Cn3ccccc3=O)cc2)c1
inhibition [2]: 83%
inhibition [3]: 97%
IC50 [1]: 7.8 nM

Structure (SMILES): O=C(NCc1c(Cl)cccc1Cl)c1cnn(Cc2ccc(Cn3ccccc3=O)cc2)c1
inhibition [2]: 56%
inhibition [3]: 94%
IC50 [1]: 40 nM

solubility kinetic [4]: > 120 µg/mL
solubility kinetic [5]: > 120 µg/mL
Structure (SMILES): COCc1nn(Cc2ccc(Cn3ccccc3=O)cc2)cc1C(=O)NCc1cc(OC)ccc1F

inhibition [2]: 13%
inhibition [3]: 59%
Structure (SMILES): O=C(NCc1ccccc1F)c1cnn(Cc2ccc(Cn3ccccc3=O)cc2)c1

Structure (SMILES): CCOc1ccnc(CNC(=O)c2cn(Cc3ccc(Cn4ccccc4=O)cc3)nc2COC)c1F
IC50 [1]: 7.9 nM
microsomal intrinsic clearance [6]: 69 µL/min

inhibition [2]: 11%
inhibition [3]: 57%
Structure (SMILES): Cc1cccc(CNC(=O)c2cnn(Cc3ccc(Cn4ccccc4=O)cc3)c2)c1

Structure (SMILES): O=C(NCc1c(F)cccc1F)c1cnn(Cc2ccc(Cn3ccccc3=O)cc2)c1
inhibition [2]: 47%
inhibition [3]: 88%
IC50 [1]: 62 nM

Structure (SMILES): Cc1cc(C(=O)NCc2ccc(CN)cc2)c(C)n1Cc1cccs1
IC50 [1]: 2700 nM

Structure (SMILES): COc1cccc(CNC(=O)c2cnn(Cc3ccc(Cn4ccccc4=O)cc3)c2)c1
inhibition [2]: 35%
inhibition [3]: 83%
IC50 [1]: 90 nM

inhibition [2]: 11%
inhibition [3]: 63%
Structure (SMILES): COc1ccccc1CNC(=O)c1cnn(Cc2ccc(Cn3ccccc3=O)cc2)c1

IC50 [1]: > 10000 nM
Structure (SMILES): Cc1cc(C(=O)NCc2ccc(CN)cc2)c(C)n1CCc1ccccc1

solubility kinetic [4]: 29 µg/mL (≈ 59.4 µM)
solubility kinetic [5]: > 120 µg/mL
Structure (SMILES): CCc1cccc(CNC(=O)c2cn(Cc3ccc(Cn4ccccc4=O)cc3)nc2COC)c1F

Structure (SMILES): COCc1nn(Cc2ccc(Cn3ccccc3=O)cc2)cc1C(=O)NCc1nc(C)ccc1F
IC50 [1]: 900 nM

Structure (SMILES): COCc1nn(Cc2ccc(Cn3ccccc3=O)cc2)cc1C(=O)NCc1cccc(OC)c1F
solubility kinetic [4]: > 120 µg/mL
Papp [7]: 25 10^-6 cm/s
solubility kinetic [5]: > 120 µg/mL
IC50 [1]: 17 nM
microsomal intrinsic clearance [6]: 45 µL/min

Structure (SMILES): COCc1nn(Cc2ccc(Cn3ccccc3=O)cc2)cc1C(=O)NCc1nc(OC)ccc1F
IC50 [1]: 900 nM

inhibition [2]: 17%
inhibition [3]: 72%
Structure (SMILES): COc1ccc(CNC(=O)c2cnn(Cc3ccc(Cn4ccccc4=O)cc3)c2)cc1

inhibition [2]: 13%
inhibition [3]: 60%
Structure (SMILES): O=C(NCc1ccc(Cl)cc1)c1cnn(Cc2ccc(Cn3ccccc3=O)cc2)c1

inhibition [2]: 0%
inhibition [3]: 29%
Structure (SMILES): O=C(NCc1ccccc1)c1cnn(Cc2ccc(Cn3ccccc3=O)cc2)c1

Structure (SMILES): Cc1cc(C(=O)NCc2ccc(CN)cc2)c(C)n1Cc1csc(Cc2ccccc2)n1
IC50 [1]: 2700 nM

Structure (SMILES): COCc1nn(Cc2ccc(Cn3ccccc3=O)cc2)cc1C(=O)NCc1cnccc1C(F)(F)F
IC50 [1]: 460 nM

Structure (SMILES): Cc1cc(C(=O)NCc2ccc(CN)cc2)c(C)n1Cc1cc(-c2ccccc2)cs1
IC50 [1]: 570 nM

Structure (SMILES): Cc1cc(C(=O)NCc2ccc(C(=N)N)cc2)c(C)n1Cc1ccccc1
IC50 [1]: 5.5 nM

Structure (SMILES): Cc1cc(C(=O)NCc2ccc(CN)cc2)c(C)n1Cc1cccc(-c2ccccc2)c1
IC50 [1]: 730 nM

inhibition [2]: 12%
inhibition [3]: 67%
Structure (SMILES): O=C(NCc1ccccc1Cl)c1cnn(Cc2ccc(Cn3ccccc3=O)cc2)c1

Structure (SMILES): COCc1nn(Cc2ccc(Cn3ccccc3=O)cc2)cc1C(=O)NCc1nccc(Cl)c1F
IC50 [1]: 93 nM

Structure (SMILES): COCc1nn(Cc2ccc(Cn3ccccc3=O)cc2)cc1C(=O)NCc1sccc1Cl
IC50 [1]: 210 nM

Structure (SMILES): Cc1cnn(Cc2ccc(Cn3c(C)cc(C(=O)NCc4ccc(CN)cc4)c3C)cc2)c1
IC50 [1]: 65 nM

solubility kinetic [4]: > 120 µg/mL
solubility kinetic [5]: > 120 µg/mL
Structure (SMILES): COCc1nn(Cc2ccc(Cn3ccccc3=O)cc2)cc1C(=O)NCc1cccc(O)c1F

Structure (SMILES): Cc1cccc(C)c1CNC(=O)c1cnn(Cc2ccc(Cn3ccccc3=O)cc2)c1
inhibition [2]: 53%
inhibition [3]: 89%
IC50 [1]: 68 nM

Structure (SMILES): Cc1cc(C(=O)NCc2ccc(CN)cc2)c(C)n1CCCCc1ccccc1
IC50 [1]: 920 nM

Structure (SMILES): COCc1nn(Cc2ccc(Cn3ccccc3=O)cc2)cc1C(=O)NCc1nccc(OC)c1C
clearance [8]: 35 mL/min/kg
solubility thermodynamic at 4 h [9]: 970 µg/mL (≈ 1990 µM)
t1/2 [10]: 1 h
F [11]: 31%
IC50 [1]: 4.1 nM
Therm_solubility [12]: 110 µg/mL
LBF [13]: 44%

Structure (SMILES): COc1ccnc(CNC(=O)c2cnn(Cc3ccc(Cn4ccccc4=O)cc3)c2)c1F
IC50 [1]: 5.1 nM
microsomal intrinsic clearance [6]: 2 µL/min

Structure (SMILES): COCc1nn(Cc2ccc(Cn3ccccc3=O)cc2)cc1C(=O)NCc1nccc(OC(C)C)c1F
IC50 [1]: 2400 nM

microsomal intrinsic clearance [6]: 181 µL/min
Structure (SMILES): Cc1cnn(Cc2ccc(Cn3cc(C(=O)NCc4ccc5c(N)nccc5c4)cn3)cc2)c1

Structure (SMILES): COCc1nn(Cc2ccc(Cn3ccccc3=O)cc2)cc1C(=O)NCc1ncc(C)c(OC)c1C
IC50 [1]: 37 nM

solubility kinetic [4]: > 110 µg/mL
solubility kinetic [5]: 58 µg/mL (≈ 119 µM)
microsomal intrinsic clearance [6]: 170 µL/min
Structure (SMILES): COc1cccc(CNC(=O)c2cn(Cc3ccc(Cn4ccccc4=O)cc3)nc2C2CC2)c1F

Structure (SMILES): COCc1nn(Cc2ccc(Cn3ccccc3=O)cc2)cc1C(=O)NCc1ncc(Cl)cc1F
IC50 [1]: 160 nM

Structure (SMILES): COCc1nn(Cc2ccc(Cn3ccccc3=O)cc2)cc1C(=O)NCc1cc[nH]n1
IC50 [1]: 570 nM

Structure (SMILES): O=C(NCc1c(F)cccc1Cl)c1cnn(Cc2ccc(Cn3ccccc3=O)cc2)c1
inhibition [2]: 61%
inhibition [3]: 92%
IC50 [1]: 31 nM

Structure (SMILES): Cc1cc(C(=O)NCc2ccc(CN)cc2)c(C)n1Cc1ccc(-c2ccccc2)cc1
IC50 [1]: 5600 nM

Structure (SMILES): COc1ccc(F)c(CNC(=O)c2cn(Cc3ccc(Cn4ccccc4=O)cc3)nc2CN(C)C)c1F
Papp [7]: 14 10^-6 cm/s
IC50 [1]: 6.3 nM
microsomal intrinsic clearance [6]: 280 µL/min

Structure (SMILES): NCc1ccc(CNC(=O)c2cnn(Cc3csc(-c4ccccc4)n3)c2)cc1
IC50 [1]: 850 nM

Structure (SMILES): COc1ccc(F)c(CNC(=O)c2cnn(Cc3ccc(Cn4ccccc4=O)cc3)c2)c1F
IC50 [1]: 3 nM
microsomal intrinsic clearance [6]: 36 µL/min

Structure (SMILES): COCc1nn(Cc2ccc(Cn3ccccc3=O)cc2)cc1C(=O)NCc1ncc(F)cc1F
IC50 [1]: 2220 nM

inhibition [2]: 12%
inhibition [3]: 62%
Structure (SMILES): Cc1ccccc1CNC(=O)c1cnn(Cc2ccc(Cn3ccccc3=O)cc2)c1

solubility kinetic [4]: > 120 µg/mL
solubility kinetic [5]: > 120 µg/mL
microsomal intrinsic clearance [6]: 120 µL/min
Structure (SMILES): COCc1nn(Cc2ccc(Cn3ccccc3=O)cc2)cc1C(=O)NCc1c(Cl)ccc(OC)c1F

Structure (SMILES): COCc1nn(Cc2ccc(Cn3ccccc3=O)cc2)cc1C(=O)NCc1nccc(C)c1Cl
IC50 [1]: 300 nM

solubility kinetic [4]: > 120 µg/mL
solubility kinetic [5]: > 120 µg/mL
Structure (SMILES): COc1cccc(CNC(=O)c2cn(Cc3ccc(Cn4ccccc4=O)cc3)nc2N(C)C)c1F

Structure (SMILES): COCc1nn(Cc2ccc(Cn3ccccc3=O)cc2)cc1C(=O)NCc1cc(C)[nH]n1
IC50 [1]: 220 nM

Structure (SMILES): Cc1cc(C(=O)NCc2ccc(CN)cc2)c(C)n1Cc1cccc(-c2cccnc2)n1
IC50 [1]: 580 nM

Structure (SMILES): N=C(N)c1ccc(CNC(=O)c2cnn(Cc3ccccc3)c2)cc1
IC50 [1]: 62 nM

Structure (SMILES): Cc1cc(C(=O)NCc2ccc(CN)cc2)c(C)n1CCCCCc1ccccc1
IC50 [1]: 3800 nM

Structure (SMILES): Cc1cc(C(=O)NCc2ccc(CN)cc2)c(C)n1Cc1csc(-c2ccccc2)c1
IC50 [1]: 600 nM

inhibition [2]: 20%
inhibition [3]: 74%
Structure (SMILES): O=C(NCc1cccc(Cl)c1)c1cnn(Cc2ccc(Cn3ccccc3=O)cc2)c1

Structure (SMILES): COCc1nn(Cc2ccc(Cn3ccccc3=O)cc2)cc1C(=O)NCc1nccc(C)c1F
IC50 [1]: 140 nM

Structure (SMILES): Cc1ccc(CNC(=O)c2cnn(Cc3ccc(Cn4ccccc4=O)cc3)c2)cc1
inhibition [2]: 36%
inhibition [3]: 84%
IC50 [1]: 88 nM

Structure (SMILES): Cc1cc(C(=O)NCc2ccc(CN)cc2)c(C)n1Cc1ccccc1
IC50 [1]: 3700 nM

Structure (SMILES): Cc1cc(C(=O)NCc2ccc(CN)cc2)c(C)n1CCCc1ccccc1
IC50 [1]: 4800 nM

Structure (SMILES): COc1ccnc(CNC(=O)c2cn(Cc3ccc(Cn4ccccc4=O)cc3)nc2C2CC2)c1F
IC50 [1]: 4.4 nM
microsomal intrinsic clearance [6]: 49 µL/min

Structure (SMILES): Cc1cc(C(=O)NCc2ccc(CN)cc2)c(C)n1Cc1csc(-c2cccnc2)c1
IC50 [1]: 440 nM

Structure (SMILES): Cc1cc(C(=O)NCc2ccc(CN)cc2)c(C)n1Cc1csc(-c2ccccc2)n1
IC50 [1]: 72 nM

Papp A→B at 1 h ([7]; Caco-2): 2 ×10⁻⁶ cm/s
microsomal CLint ([6]; liver microsomes, read-out: CLH): 37 µL/min/mg
Structure (SMILES): Nc1cccc2cc(CNC(=O)c3cnn(Cc4ccc(Cn5ccccc5=O)cc4)c3)ccc12

Source: ChEMBL document CHEMBL5108074 (J Med Chem, 2022)
